Measured values published in ChEMBL document CHEMBL1147446, “Antagonists of human CCR5 receptor containing 4-(pyrazolyl)piperidine side chains. Part 3: SAR studies on the benzylpyrazole segment” (Bioorg Med Chem Lett, 2004).

Columns and labels:
[1] = molecular target: C-C chemokine receptor type 5 (Homo sapiens, UniProt P51681); experiment: Inhibitory concentration for displacement of [125I]-MIP-1 alpha from recombinant human CC chemokine receptor 5 (CCR5) expressed in CHO cell; assay type: cell-based
C-C chemokine receptor type 5, sequence (P51681 whole entry): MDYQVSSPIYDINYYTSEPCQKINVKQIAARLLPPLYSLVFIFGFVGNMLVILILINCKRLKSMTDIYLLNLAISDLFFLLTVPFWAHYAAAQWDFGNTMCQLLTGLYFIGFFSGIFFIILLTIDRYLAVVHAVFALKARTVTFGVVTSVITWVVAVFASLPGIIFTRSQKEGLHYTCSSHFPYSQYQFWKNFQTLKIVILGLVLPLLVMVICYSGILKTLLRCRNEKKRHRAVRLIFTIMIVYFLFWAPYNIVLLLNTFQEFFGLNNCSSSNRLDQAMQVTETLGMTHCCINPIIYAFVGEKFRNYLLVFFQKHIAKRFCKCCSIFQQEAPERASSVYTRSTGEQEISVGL
In short: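 Competitive binding to CCR5 on CHO cell membranes, read as displacement of [125I]-labeled MIP-1α. IC50 values are means of triplicate determinations. Standard errors were normally <15% within an assay. Assay-to-assay variation was within ±2-fold, judged from a standard compound.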

[2] = test system: HeLa; experiment: Antiviral activities in a cell culture HIV-1 infectivity inhibition assay using HeLa cells plus 50% normal human serum; assay type: functional
[3] = test system: HeLa; experiment: Antiviral activities in a cell culture HIV-1 infectivity inhibition assay using HeLa cells; assay type: functional; conditions: Homo sapiens

| SMILES | IC50 [1] [nM] | IC90 [2] [nM] | IC90 [3] [nM] |
| --- | --- | --- | --- |
| CC[C@H](C)[C@H](C(=O)O)N1C[C@H](CN2CCC(c3cc(CC4CCCCC4)nn3CC)CC2)[C@@H](c2cccc(F)c2)C1 | 1.2 | 300 | 1.2 |
| CCn1nc(Cc2ccc(Oc3ccccc3)cc2)cc1C1CCN(C[C@H]2CN([C@@H](C(=O)O)C(C)C)C[C@@H]2c2cccc(F)c2)CC1 | 0.6 | > 300 | 11 |
| CCn1nc(Cc2ccc(Oc3ccccc3)cc2)cc1C1CCN(C[C@H]2CN([C@@H](C(=O)O)C3CCCCC3)C[C@@H]2c2cccc(F)c2)CC1 | 0.5 | 100 | 1.2 |
| CCn1nc(Cc2ccc(Cl)cc2)cc1C1CCN(C[C@H]2CN([C@@H](C(=O)O)C3CCCCC3)C[C@@H]2c2cccc(F)c2)CC1 | 0.9 | 100 | 0.4 |
| CC[C@@H](C)[C@H](C(=O)O)N1C[C@H](CN2CCC(c3cc(Cc4ccc(OCC(F)(F)F)cc4)nn3CC)CC2)[C@@H](c2cccc(F)c2)C1 | 0.5 | 100 | 3.7 |
| CCn1nc(Cc2ccc(S(C)(=O)=O)cc2)cc1C1CCN(C[C@H]2CN([C@@H](C(=O)O)C3CCCCC3)C[C@@H]2c2cccc(F)c2)CC1 | 2.3 | 11 | 0.4 |
| CCn1nc(Cc2cccc(F)c2)cc1C1CCN(C[C@H]2CN([C@@H](C(=O)O)C3CCCCC3)C[C@@H]2c2cccc(F)c2)CC1 | 1 | 33 | < 0.14 |
| CCn1nc(Cc2ccc(S(=O)(=O)c3ccccc3)cc2)cc1C1CCN(C[C@H]2CN([C@@H](C(=O)O)C(C)(C)C)C[C@@H]2c2cccc(F)c2)CC1 | 1.1 | 3.7 | < 0.14 |
| CC[C@H](C)[C@H](C(=O)O)N1C[C@H](CN2CCC(c3cc(Cc4cccc5ccccc45)nn3CC)CC2)[C@@H](c2cccc(F)c2)C1 | 0.4 | 11 | < 0.14 |
| CCn1nc(Cc2ccc(C#N)cc2)cc1C1CCN(C[C@H]2CN([C@@H](C(=O)O)C3CCCCC3)C[C@@H]2c2cccc(F)c2)CC1 | 1.7 | 11 | 0.4 |
| CCOc1ccc(Cc2cc(C3CCN(C[C@H]4CN([C@@H](C(=O)O)C(C)(C)C)C[C@@H]4c4cccc(F)c4)CC3)n(CC)n2)cc1F | 0.7 | 11 | < 0.14 |
| CC[C@@H](C)[C@H](C(=O)O)N1C[C@H](CN2CCC(c3cc(Cc4ccc(OC(F)F)cc4)nn3CC)CC2)[C@@H](c2cccc(F)c2)C1 | 0.6 | 11 | < 0.14 |
| CCn1nc(Cc2ccccc2F)cc1C1CCN(C[C@H]2CN([C@@H](C(=O)O)C(C)C)C[C@@H]2c2cccc(F)c2)CC1 | 2.2 | > 300 | 11 |
| CCOc1ccc(Cc2cc(C3CCN(C[C@H]4CN([C@@H](C(=O)O)[C@H](C)CC)C[C@@H]4c4cccc(F)c4)CC3)n(CC)n2)cc1F | 0.4 | 33 | < 0.14 |
| CCn1nc(Cc2ccc(OC(F)(F)F)cc2)cc1C1CCN(C[C@H]2CN([C@@H](C(=O)O)C(C)C)C[C@@H]2c2cccc(F)c2)CC1 | 0.8 | 300 | 3.7 |
| CC[C@@H](C)[C@H](C(=O)O)N1C[C@H](CN2CCC(c3cc(Cc4ccc(O)cc4)nn3CC)CC2)[C@@H](c2cccc(F)c2)C1 | 0.6 | 11 | < 0.14 |
| CCn1nc(Cc2ccc(C(C)C)cc2)cc1C1CCN(C[C@H]2CN([C@@H](C(=O)O)C(C)(C)C)C[C@@H]2c2cccc(F)c2)CC1 | 0.6 | 33 | 0.4 |
| CCn1nc(Cc2ccc(C)cc2)cc1C1CCN(C[C@H]2CN([C@@H](C(=O)O)C(C)(C)C)C[C@@H]2c2cccc(F)c2)CC1 | 0.6 | 33 | < 0.14 |

| SMILES | IC50 [1] [nM] | IC90 [2] [nM] | IC90 [3] [nM] |
| --- | --- | --- | --- |
| CCCOc1ccc(Cc2cc(C3CCN(C[C@H]4CN([C@@H](C(=O)O)[C@@H](C)CC)C[C@@H]4c4cccc(F)c4)CC3)n(CC)n2)cc1 | 1.1 | 100 | < 0.14 |
| CCn1nc(CC2CCCCC2)cc1C1CCN(C[C@H]2CN([C@@H](C(=O)O)C(C)(C)C)C[C@@H]2c2cccc(F)c2)CC1 | 1.1 | 300 | 3.7 |
| CCOc1ccc(Cc2cc(C3CCN(C[C@H]4CN([C@@H](C(=O)O)C(C)C)C[C@@H]4c4cccc(F)c4)CC3)n(CC)n2)cc1 | 1 | 300 | 0.4 |
| CCn1nc(Cc2ccc(OC3CC3)cc2)cc1C1CCN(C[C@H]2CN([C@@H](C(=O)O)C(C)C)C[C@@H]2c2cccc(F)c2)CC1 | 1 | 300 | 1.2 |
| CCn1nc(Cc2cc(F)cc(F)c2)cc1C1CCN(C[C@H]2CN([C@@H](C(=O)O)C(C)C)C[C@@H]2c2cccc(F)c2)CC1 | 2.6 | 300 | 11 |
| CCn1nc(Cc2cccc(C#N)c2)cc1C1CCN(C[C@H]2CN([C@@H](C(=O)O)C(C)(C)C)C[C@@H]2c2cccc(F)c2)CC1 | 1 | 11 | < 0.14 |
| CC[C@H](C)[C@H](C(=O)O)N1C[C@H](CN2CCC(c3cc(Cc4ccc(C#N)cc4)nn3CC)CC2)[C@@H](c2cccc(F)c2)C1 | 1.3 | 3.7 | < 0.14 |
| CCn1nc(Cc2ccc(OC(C)(C)C)cc2)cc1C1CCN(C[C@H]2CN([C@@H](C(=O)O)C(C)C)C[C@@H]2c2cccc(F)c2)CC1 | 0.8 | 100 | < 0.14 |
| CCCOc1ccc(Cc2cc(C3CCN(C[C@H]4CN([C@@H](C(=O)O)C(C)C)C[C@@H]4c4cccc(F)c4)CC3)n(CC)n2)cc1 | 0.8 | > 300 | 3.7 |
| CC[C@@H](C)[C@H](C(=O)O)N1C[C@H](CN2CCC(c3cc(Cc4cc(C(F)(F)F)cc(C(F)(F)F)c4)nn3CC)CC2)[C@@H](c2cccc(F)c2)C1 | 1.6 | > 300 | 33 |
| CC[C@H](C)[C@H](C(=O)O)N1C[C@H](CN2CCC(c3cc(Cc4ccc(OCc5ccccc5)cc4)nn3CC)CC2)[C@@H](c2cccc(F)c2)C1 | 0.7 | 300 | 3.7 |
| CCn1nc(Cc2ccc(OC)cc2)cc1C1CCN(C[C@H]2CN([C@@H](C(=O)O)C(C)C)C[C@@H]2c2cccc(F)c2)CC1 | 1.3 | 100 | 0.4 |
| CCn1nc(Cc2ccc(OC(C)(C)C)cc2)cc1C1CCN(C[C@H]2CN([C@@H](C(=O)O)C(C)(C)C)C[C@@H]2c2cccc(F)c2)CC1 | 2 | 300 | 11 |
| CC[C@H](C)[C@H](C(=O)O)N1C[C@H](CN2CCC(c3cc(Cc4ccc(-c5ccccc5)cc4)nn3CC)CC2)[C@@H](c2cccc(F)c2)C1 | 0.3 | 33 | 0.4 |
| CCOc1cccc(Cc2cc(C3CCN(C[C@H]4CN([C@@H](C(=O)O)[C@H](C)CC)C[C@@H]4c4cccc(F)c4)CC3)n(CC)n2)c1 | 0.8 | > 300 | < 0.14 |
| CCn1nc(Cc2ccc(F)cc2)cc1C1CCN(C[C@H]2CN([C@@H](C(=O)O)C3CCCCC3)C[C@@H]2c2cccc(F)c2)CC1 | 1.1 |  | 33 |
| CCn1nc(Cc2ccccc2)cc1C1CCN(C[C@H]2CN([C@@H](C(=O)O)C3CCCCC3)C[C@@H]2c2cccc(F)c2)CC1 |  | 100 |  |
